Results published in ChEMBL document CHEMBL2321857, “Synthesis, topoisomerase-targeting activity and growth inhibition of lycobetaine analogs” (Bioorg Med Chem, 2013).
Active and inactive are the calls of the source. The calls are words filed in the database; no cut-off is given here.

Experiments:
[1] = target: T1, DNA topoisomerase 1 (Homo sapiens) (UniProt P11387); experiment: Inhibition of human recombinant topoisomerase 1-mediated relaxation of supercoiled pUC18 plasmid DNA in human MCF7 cells nuclear extracts at 100 uM after 30 mins by ethidium bromide staining based gel electrophoresis analysis; assay type: cell-free
T1 sequence (whole entry): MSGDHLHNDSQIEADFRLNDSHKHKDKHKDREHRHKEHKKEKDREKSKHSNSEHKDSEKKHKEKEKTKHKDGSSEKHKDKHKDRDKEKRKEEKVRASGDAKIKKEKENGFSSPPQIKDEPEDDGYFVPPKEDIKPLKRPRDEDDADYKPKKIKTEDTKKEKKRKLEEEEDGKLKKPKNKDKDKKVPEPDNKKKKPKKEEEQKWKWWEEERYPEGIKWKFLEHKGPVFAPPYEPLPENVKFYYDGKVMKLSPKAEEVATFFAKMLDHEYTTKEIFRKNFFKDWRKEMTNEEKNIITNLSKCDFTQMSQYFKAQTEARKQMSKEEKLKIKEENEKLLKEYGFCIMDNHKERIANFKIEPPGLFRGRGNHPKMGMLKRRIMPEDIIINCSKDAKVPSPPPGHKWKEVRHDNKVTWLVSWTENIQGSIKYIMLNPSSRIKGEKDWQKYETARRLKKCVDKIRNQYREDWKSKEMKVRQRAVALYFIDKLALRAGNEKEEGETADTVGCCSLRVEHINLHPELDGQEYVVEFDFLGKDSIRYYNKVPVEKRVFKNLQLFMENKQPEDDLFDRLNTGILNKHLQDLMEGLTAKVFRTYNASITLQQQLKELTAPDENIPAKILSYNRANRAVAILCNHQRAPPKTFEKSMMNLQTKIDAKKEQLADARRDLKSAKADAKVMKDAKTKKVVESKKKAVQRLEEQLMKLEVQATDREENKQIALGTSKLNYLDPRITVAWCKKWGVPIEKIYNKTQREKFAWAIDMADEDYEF
Outline: (§1)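 Topo I activity came from MCF-7 nuclear extract (0.3 µL) acting on 250 ng supercoiled pUC18. Buffer: 10 mM Tris/HCl pH 7.9, 50 mM KCl, 10 mM MgCl2, 0.5 mM DTT, 0.5 mM EDTA, 0.03 mg/mL BSA, no ATP. Incubation 30 min at 37 °C. Stopped with SDS, then proteinase K digest. Run on 1% agarose TAE gel and stained with ethidium bromide afterward. Scored as lowest inhibiting concentration from 10, 30, 50 or 100 µM.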

[2] = Growth inhibition of human GXF251L cells after 72 hrs by SRB assay; assay type: functional; conditions: GXF 251L
Outline: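 GXF251L gastric xenograft-derived cells in RPMI-1640 with 10% FCS were seeded at 6000 cells/well and grown 24 h. They were then exposed 72 h in serum-containing medium with 1% DMSO final. Cells were fixed with TCA for 1 h at 4 °C and stained with 0.4% SRB. Dye was dissolved in 10 mM Tris pH 10.5 and read at 570 nm. IC50 vs DMSO control; three independent experiments.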

[3] = target: DNA topoisomerase 2-beta (Homo sapiens) (UniProt Q02880); experiment: Inhibition of human recombinant topoisomerase 2beta-mediated decatenation of kDNA at 30 uM after 60 mins by ethidium bromide staining based gel electrophoresis analysis
Outline: (§2)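 Recombinant human topo IIα or IIβ (40 ng) was incubated with 200 ng Crithidia kDNA. Buffer: 50 mM Tris/HCl pH 7.9, 120 mM KCl, 10 mM MgCl2, 1 mM ATP, 0.5 mM DTT, 0.5 mM EDTA, 0.03 mg/mL BSA. Incubation 60 min at 37 °C. Stopped with proteinase K/SDS, digested 30 min, run on 1% agarose and stained with ethidium bromide. Decatenated minicircle signal as T/C% vs DMSO; three experiments.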

[4] = target: DNA topoisomerase 2-alpha (Homo sapiens) (UniProt P11388); experiment: Inhibition of human recombinant topoisomerase 2alpha-mediated decatenation of kDNA at 50 uM after 60 mins by ethidium bromide staining based gel electrophoresis analysis; outline: as §2
[5] = target: T1, DNA topoisomerase 1 (Homo sapiens); experiment: Inhibition of human recombinant topoisomerase 1-mediated relaxation of supercoiled pUC18 plasmid DNA in human MCF7 cells nuclear extracts at 10 uM after 30 mins by ethidium bromide staining based gel electrophoresis analysis; assay type: cell-free; outline: as §1
[6] = target: T1, DNA topoisomerase 1 (Homo sapiens); experiment: Stabilization of topoisomerase 1/DNA complex in human A431 cells; assay type: cell-based; conditions: A-431
Outline: (§3)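 A431 cells were grown 72 h, then treated 1 h serum-free (10–100 µM; 1% DMSO control). Cells were lysed in sarkosyl TE buffer, and lysate was spun on a CsCl step gradient at 100,000 × g for 24 h at 20 °C. Fractions were measured by A260 and slot-blotted. Topo I, IIα or IIβ was immunodetected by chemiluminescence and expressed as T/C% per DNA content. Three experiments.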

[7] = target: DNA topoisomerase 2-beta (Homo sapiens) (UniProt Q02880); experiment: Inhibition of topoisomerase 2beta in human A431 cells assessed as DNA peak fractions level after 1 hr by ICE assay; assay type: cell-based; conditions: A-431; outline: as §3
[8] = target: DNA topoisomerase 2-alpha (Homo sapiens) (UniProt P11388); experiment: Inhibition of topoisomerase 2alpha in human A431 cells assessed as DNA peak fractions level after 1 hr by ICE assay; assay type: cell-based; conditions: A-431; outline: as §3
[9] = target: DNA topoisomerase 2-beta (Homo sapiens) (UniProt Q02880); experiment: Inhibition of human recombinant topoisomerase 2beta-mediated decatenation of kDNA at 100 uM after 60 mins by ethidium bromide staining based gel electrophoresis analysis; outline: as §2
[10] = target: DNA topoisomerase 2-alpha (Homo sapiens) (UniProt P11388); experiment: Inhibition of human recombinant topoisomerase 2alpha-mediated decatenation of kDNA at 100 uM after 60 mins by ethidium bromide staining based gel electrophoresis analysis; outline: as §2
[11] = target: T1, DNA topoisomerase 1 (Homo sapiens); experiment: Inhibition of human recombinant topoisomerase 1-mediated relaxation of supercoiled pUC18 plasmid DNA in human MCF7 cells nuclear extracts at 50 uM after 30 mins by ethidium bromide staining based gel electrophoresis analysis; assay type: cell-free; outline: as §1
[12] = target: DNA topoisomerase 2-beta (Homo sapiens) (UniProt Q02880); experiment: Inhibition of human recombinant topoisomerase 2beta-mediated decatenation of kDNA up to 50 uM after 60 mins by ethidium bromide staining based gel electrophoresis analysis; outline: as §2
[13] = target: DNA topoisomerase 2-alpha (Homo sapiens) (UniProt P11388); experiment: Inhibition of human recombinant topoisomerase 2alpha-mediated decatenation of kDNA up to 50 uM after 60 mins by ethidium bromide staining based gel electrophoresis analysis; outline: as §2

Chain of DNA topoisomerase 2-alpha (Homo sapiens) (P11388 whole entry): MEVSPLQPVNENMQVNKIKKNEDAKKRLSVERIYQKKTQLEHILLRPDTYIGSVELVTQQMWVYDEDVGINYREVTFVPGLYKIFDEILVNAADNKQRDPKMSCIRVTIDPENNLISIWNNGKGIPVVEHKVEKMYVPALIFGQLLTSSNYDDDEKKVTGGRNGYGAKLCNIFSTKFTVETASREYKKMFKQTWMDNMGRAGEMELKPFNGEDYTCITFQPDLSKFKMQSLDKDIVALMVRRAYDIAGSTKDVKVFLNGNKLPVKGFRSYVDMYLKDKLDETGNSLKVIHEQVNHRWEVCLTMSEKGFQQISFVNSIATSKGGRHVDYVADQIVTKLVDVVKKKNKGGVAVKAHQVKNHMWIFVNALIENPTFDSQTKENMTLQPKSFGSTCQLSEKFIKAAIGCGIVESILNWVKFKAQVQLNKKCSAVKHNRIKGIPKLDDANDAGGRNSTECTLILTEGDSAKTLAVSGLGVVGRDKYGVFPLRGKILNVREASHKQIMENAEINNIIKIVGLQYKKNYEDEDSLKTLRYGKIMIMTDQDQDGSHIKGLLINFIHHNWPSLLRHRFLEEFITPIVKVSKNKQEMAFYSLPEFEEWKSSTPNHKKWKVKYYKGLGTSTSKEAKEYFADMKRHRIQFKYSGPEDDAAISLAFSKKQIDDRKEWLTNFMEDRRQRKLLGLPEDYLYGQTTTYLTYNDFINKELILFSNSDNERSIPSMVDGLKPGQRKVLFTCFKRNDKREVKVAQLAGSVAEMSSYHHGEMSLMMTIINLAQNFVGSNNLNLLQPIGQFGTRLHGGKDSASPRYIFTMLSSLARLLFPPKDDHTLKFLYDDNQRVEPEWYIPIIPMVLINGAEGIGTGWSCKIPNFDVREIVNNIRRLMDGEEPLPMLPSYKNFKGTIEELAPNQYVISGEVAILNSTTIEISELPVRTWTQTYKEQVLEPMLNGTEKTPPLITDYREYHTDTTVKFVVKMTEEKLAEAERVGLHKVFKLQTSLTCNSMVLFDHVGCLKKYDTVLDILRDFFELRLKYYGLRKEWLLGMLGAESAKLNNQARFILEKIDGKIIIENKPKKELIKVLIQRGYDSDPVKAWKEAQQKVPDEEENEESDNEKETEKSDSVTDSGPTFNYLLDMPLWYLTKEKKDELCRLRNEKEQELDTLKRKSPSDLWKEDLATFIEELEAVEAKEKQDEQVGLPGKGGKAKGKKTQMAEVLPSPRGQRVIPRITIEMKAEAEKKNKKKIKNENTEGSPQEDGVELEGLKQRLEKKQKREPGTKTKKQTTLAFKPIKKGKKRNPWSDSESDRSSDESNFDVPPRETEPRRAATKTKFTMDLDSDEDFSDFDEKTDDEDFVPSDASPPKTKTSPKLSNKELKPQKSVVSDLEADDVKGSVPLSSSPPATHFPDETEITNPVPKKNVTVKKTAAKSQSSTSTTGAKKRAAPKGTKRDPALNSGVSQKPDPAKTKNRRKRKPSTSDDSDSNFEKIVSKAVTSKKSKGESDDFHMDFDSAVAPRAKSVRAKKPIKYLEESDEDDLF
Chain of DNA topoisomerase 2-beta (Homo sapiens) (Q02880 whole entry): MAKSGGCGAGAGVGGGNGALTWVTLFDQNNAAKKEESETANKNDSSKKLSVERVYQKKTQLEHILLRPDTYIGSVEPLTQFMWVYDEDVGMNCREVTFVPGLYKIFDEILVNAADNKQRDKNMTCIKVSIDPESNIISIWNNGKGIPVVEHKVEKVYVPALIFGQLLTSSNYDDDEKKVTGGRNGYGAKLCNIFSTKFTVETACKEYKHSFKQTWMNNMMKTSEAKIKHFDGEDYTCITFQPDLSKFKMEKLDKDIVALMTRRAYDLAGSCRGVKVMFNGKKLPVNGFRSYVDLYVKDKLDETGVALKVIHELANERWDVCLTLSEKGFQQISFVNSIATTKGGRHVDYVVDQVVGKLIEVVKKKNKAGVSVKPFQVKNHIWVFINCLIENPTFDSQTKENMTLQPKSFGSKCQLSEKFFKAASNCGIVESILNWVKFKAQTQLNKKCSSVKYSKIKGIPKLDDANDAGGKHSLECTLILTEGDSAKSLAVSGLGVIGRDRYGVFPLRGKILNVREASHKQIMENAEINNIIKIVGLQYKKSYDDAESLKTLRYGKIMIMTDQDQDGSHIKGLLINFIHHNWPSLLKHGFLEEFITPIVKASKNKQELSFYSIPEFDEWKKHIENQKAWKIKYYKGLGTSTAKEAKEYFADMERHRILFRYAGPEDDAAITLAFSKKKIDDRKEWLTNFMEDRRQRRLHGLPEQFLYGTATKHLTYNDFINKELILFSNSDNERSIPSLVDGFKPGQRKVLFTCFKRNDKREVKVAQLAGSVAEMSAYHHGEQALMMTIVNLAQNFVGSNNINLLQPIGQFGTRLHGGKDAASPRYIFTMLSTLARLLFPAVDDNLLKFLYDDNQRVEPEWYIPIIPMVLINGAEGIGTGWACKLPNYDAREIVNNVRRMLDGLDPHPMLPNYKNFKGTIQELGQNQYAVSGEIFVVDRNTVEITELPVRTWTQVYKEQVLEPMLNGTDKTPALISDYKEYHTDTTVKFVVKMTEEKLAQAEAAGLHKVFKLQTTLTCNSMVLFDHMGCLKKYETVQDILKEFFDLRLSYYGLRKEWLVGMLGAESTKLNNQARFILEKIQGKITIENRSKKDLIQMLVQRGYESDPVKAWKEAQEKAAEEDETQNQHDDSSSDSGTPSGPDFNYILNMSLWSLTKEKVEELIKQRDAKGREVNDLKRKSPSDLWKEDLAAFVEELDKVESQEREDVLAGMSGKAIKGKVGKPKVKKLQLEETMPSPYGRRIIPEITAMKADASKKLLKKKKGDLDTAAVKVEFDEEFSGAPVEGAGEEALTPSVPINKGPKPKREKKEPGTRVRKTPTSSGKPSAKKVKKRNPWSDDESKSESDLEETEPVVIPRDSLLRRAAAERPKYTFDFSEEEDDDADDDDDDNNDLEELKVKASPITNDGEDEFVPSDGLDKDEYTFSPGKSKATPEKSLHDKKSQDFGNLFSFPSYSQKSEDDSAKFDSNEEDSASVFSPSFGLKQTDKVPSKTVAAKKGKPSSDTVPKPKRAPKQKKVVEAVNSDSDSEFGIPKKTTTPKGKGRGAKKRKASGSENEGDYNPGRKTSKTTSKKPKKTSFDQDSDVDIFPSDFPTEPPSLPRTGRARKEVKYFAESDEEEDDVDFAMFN

Structure (SMILES) | inhibition [1] | IC50 [2] [µM] | inhibition [5] | further results
c1ccc2c(c1)ncc1cc3c(cc12)OCO3 [TRISPHAERIDINE] | inactive | 12 | – | –
COc1ccc2ncc3cc(OC)c(OC)cc3c2c1 | inactive | 41.1 | – | –
COc1ccc2ncc3cc4c(cc3c2c1)OCO4 | inactive | 12.1 | – | –
COc1cc2cnc3ccc(O)cc3c2cc1OC | inactive | 26 | – | –
Oc1cc2c3c(c1)c1cc4c(cc1c[n+]3CC2)OCO4 [LYCOBETAINE] | – | 3.2 | Active | inhibition [3]: Active; inhibition [4]: Active; Activity [6]: inactive; inhibition [7]: Dose-dependent effect; inhibition [8]: Dose-dependent effect
COc1ccc2c(cnc3ccc(O)cc32)c1 | inactive | > 50 | – | –
Oc1ccc2ncc3cc4c(cc3c2c1)OCO4 | inactive | 17.3 | – | –
COc1cc2c[n+](C)c3ccc(O)cc3c2cc1OC | – | 18.8 | – | inhibition [9]: inactive; inhibition [10]: inactive; inhibition [11]: Active
C[n+]1cc2cc3c(cc2c2ccccc21)OCO3 | – | 1.9 | Active | inhibition [12]: inactive; inhibition [13]: inactive
COc1ccc2c(c1)c1cc(OC)c(OC)cc1c[n+]2C | – | 7.8 | Active | inhibition [10]: Active
COc1ccc2c(c1)c1ccccc1c[n+]2C | – | 4 | Active | inhibition [9]: Active; inhibition [10]: Active
COc1ccc2c(c1)c1cc3c(cc1c[n+]2C)OCO3 | – | 0.9 | Active | inhibition [3]: Active; inhibition [4]: Active
COc1ccc2c[n+](C)c3ccc(O)cc3c2c1 | inactive | 8.4 | – | inhibition [12]: inactive; inhibition [13]: inactive
COc1ccc2c(c1)c[n+](C)c1ccc(O)cc21 | – | 5.4 | Active | inhibition [9]: inactive; inhibition [10]: inactive
C[n+]1cc2cc3c(cc2c2cc(O)ccc21)OCO3 | – | 1.6 | Active | inhibition [3]: Active; inhibition [4]: Active
COc1ccc2cnc3ccc(O)cc3c2c1 | inactive | 40.6 | – | –
